Screens: PubChem BioAssay, Johns Hopkins Ion Channel Center
KCNK9 block: inhibitors of human KCNK9 two-pore domain potassium channel. Q9NPC2. HEK293 KCNK9, FluxOR thallium flux fluorescence; active compounds read low. B-score at 10 µM. 1.2% of 310,000 active. AID 488922;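 active = ratio B-score over 3 SD below the library mean, with starting fluorescence within 5 SD of its mean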;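 note: negative B-score means less thallium flux so channel inhibition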
Kir21 block: Kir2.1 (mouse) channel inhibition. B-score at 10 µM. 0.85% of 310,000 active. P35561. AID 1672. HEK293-Kir2.1, FluxOR thallium flux fluorescence; active compounds read low;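 active = fluorescence ratio B-score at or below minus 3 SD of library scores, with starting-brightness B-score within 2 SD, cut at about -4.2 in these data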;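 note: channel flux triggered by added potassium and thallium sulfate stimulus; B-score of peak minus minimum fluorescence over baseline after thallium stimulus; more negative B-score means stronger Kir2.1 block with less thallium influx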
KCNQ1 act: potentiates or activates the human KCNQ1 potassium channel | CHO-K1 KCNQ1, thallium flux FluxOR fluorescence; active compounds read high | B-score at 10 µM | 0.35% of 310,000 active | AID 2648;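 active = fluorescence ratio B-score, a plate-corrected score, at least three library SD, with initial intensity B-score within 5 SD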
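Assay system: CHO-K1 cells stably expressing KCNQ1; Medium: assay buffer with matched DMSO; Also added: K+/Tl+ depolarizing stimulus; Dosing: single dose; Timing: dye 90 min, compound 20 min, room temperature; Measured by: kinetic FluxOR thallium fluorescence, 10-s 1-Hz baseline, 110-s post-stimulus read; Read-out: peak-minus-minimum fluorescence over initial fluorescence, negative-control normalized, B-scored.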
hERG protect: shields human hERG channel from block by proarrhythmic agents. Q12809. CHO-hERG, FluxOR thallium flux, dofetilide IC70 present. activation (rescue from dofetilide block), less the hit threshold, % at 10 µM. 0.51% of 310,000 active. AID 1511;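 active = activation above the mean of controls blocked by dofetilide plus 5 SD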;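 note: thallium influx through hERG after potassium depolarization seen as dye fluorescence rise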
KCNQ1 inh: blocks the human KCNQ1 potassium channel | P51787 | CHO-K1 KCNQ1, FluxOR thallium flux fluorescence; active compounds read high | B-score at 10 µM | 1.3% of 310,000 active | AID 2642;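 active = compounds whose thallium flux B-score, printed positive for inhibition, exceeds three library SD while starting fluorescence stays within three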;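 note: channel opened by potassium depolarization with thallium stimulus after 20 min compound exposure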
KCNK3 block: human KCNK3 channel inhibition, primary screen. 0.84% of 340,000 active. AID 602410. O14649. CHO-KCNK3 thallium flux, FluxOR fluorescence; active compounds read low. B-score at 10 µM;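 active = B-score under library mean minus 4 SD, starting fluorescence ratio at most library mean plus 5 SD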;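 note: more negative B-score means stronger inhibition of thallium flux through KCNK3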
Target sequence (O14649 whole entry, looked up): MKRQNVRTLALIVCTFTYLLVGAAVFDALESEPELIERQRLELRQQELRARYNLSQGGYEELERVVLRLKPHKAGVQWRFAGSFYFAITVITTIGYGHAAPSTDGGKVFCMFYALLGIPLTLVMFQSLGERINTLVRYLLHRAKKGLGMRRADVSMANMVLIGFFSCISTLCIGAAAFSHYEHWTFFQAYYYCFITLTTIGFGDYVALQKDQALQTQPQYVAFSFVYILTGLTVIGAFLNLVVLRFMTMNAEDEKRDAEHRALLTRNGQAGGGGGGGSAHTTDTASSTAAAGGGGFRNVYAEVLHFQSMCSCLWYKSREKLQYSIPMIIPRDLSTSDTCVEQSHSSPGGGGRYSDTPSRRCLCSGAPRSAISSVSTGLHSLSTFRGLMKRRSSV
KCNK9 block conf: confirmation of human KCNK9 potassium channel inhibitors; AID 492992; inhibition, % at 10 µM; shares compounds with KCNK9 block; HEK293 KCNK9 cells, FluxOR thallium flux fluorescence; 43% of 4,900 active;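 active = thallium signal inhibited by more than 5 SD of the compound-free buffer control wells, on both duplicate plates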;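 note: 0% = assay buffer control wells without compound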
Kir2-1 spec: tests whether KCNK9 modulators also affect mouse Kir2.1; inhibition, % at 10 µM; shares compounds with KCNK9 block; AID 492993; 4% of 4,900 active; Kir2.1 cells, FluxOR thallium flux fluorescence;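 active = thallium signal drop more than 5 SD beyond the mean of the no-compound control wells, seen in both duplicate plates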;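 note: signal is fluorescence rise after thallium addition divided by baseline fluorescence; plate controls were assay buffer only for no effect and full block by chlorpromazine control for full effect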
HEK293 Tl ctr: second check of KCNK9 modulator effects in non-induced HEK293 cells. 40% of 4,900 active. shares compounds with KCNK9 block. FluxOR thallium flux. inhibition, % at 10 µM. AID 492997;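 active = thallium signal drop beyond 5 SD of the untreated control mean, on both duplicate plates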;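 note: plate controls were buffer only IC0 wells for no effect and SID17386958 at its maximal inhibitory level for full effect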
* hit, by the source's call; i = inactive; . = not tested or not shown. Sampled rows, rich in hits. Any-hit rate of the full collection: about 3.7%.

SMILES	KCNK9 block	Kir21 block	KCNQ1 act	hERG protect	KCNQ1 inh	KCNK3 block	KCNK9 block conf	Kir2-1 spec	HEK293 Tl ctr
Cc1ccccc1C(=O)NC1CC2CCCC(C1)N2Cc1ccccc1 (stereo not drawn)	i	-0.07	i	-11	i	i	i	i	i
NC(=O)CSc1nc2c(c(=O)n1-c1ccccc1)C1(CCCCC1)Cc1ccccc1-2	i	0.95	i	-3	i	i	.	.	.
O=C(N/N=C/c1ccc(O)c(O)c1)NC12CC3CC(CC(C3)C1)C2	i	0.01	i	-8	i	i	.	.	.
Cc1ccc(Sc2nnc(Cc3ccccc3)c3ccccc23)cc1	-13*	-1.2	i	-8	i	i	70%*	i	42%*
CCOC(=O)/C(=C/c1ccc(OC(=O)c2ccncc2)cc1)C(C)=O	i	-1	i	-14	i	i	.	.	.
CCCCSc1nnc(-c2ccccc2)c2ccccc12	-15*	-1.1	i	-17	i	i	38%*	i	42%*
COc1cc(CN2CCc3c([nH]c4ccccc34)C2)cc(OC)c1	-8.1*	-4.2*	i	-13	i	i	39%*	i	i
O=C1CC(N2CCC(c3nc4ccccc4o3)CC2)C(=O)N1c1cc(Cl)cc(Cl)c1 (stereo not drawn)	-8.6*	1	i	-6	8*	i	43%*	i	i
COc1ccc2cc(C#N)c(N3CCN(C(=O)c4ccccc4C)CC3)nc2c1	i	-1.2	i	-12	i	i	i	i	i
O=C1CSC(c2cccnc2)N1C1CCCCC1 (stereo not drawn)	i	-2	i	-8	i	i	.	.	.
Nn1cnc2scc(-c3ccco3)c2c1=O	i	-0.4	i	-5	i	i	.	.	.
COc1cc(-c2c(-c3ccc4c(c3)OCO4)noc2-c2ccsc2)ccc1F	-11*	-1.2	i	-21	i	i	56%*	i	36%*
Cc1ccc(NC(=O)CCN2CC(C)OC(C)C2)cc1C (stereo not drawn)	i	-2.1	i	0	i	i	.	.	.
CCOc1ccc(NS(=O)(=O)c2ccc(C(=O)NNC(=O)c3ccccc3O)cc2)cc1	i	0.93	i	-5	i	i	.	.	.
CC1CN(CCOCCOc2ccccc2-c2ccccc2)CC(C)O1 (stereo not drawn)	i	-3.1	i	-8	i	i	.	.	.
Cc1nn(-c2ccccc2)c(Cl)c1/C=N/NC(=O)OC(C)(C)C	-11*	-0.67	i	-9	i	i	49%*	i	i
CN(CCCC1CCCC1)C(=O)c1cc(COc2ccc(F)cc2F)on1	i	-1.6	i	-13	i	i	i	i	i
C=C1CC2C(=O)N(Cc3ccccc3)C(C(=O)OCC)(C(=O)OCC)C1N2C(=O)OC(C)(C)C (stereo not drawn)	-12*	-1.3	i	-9	i	i	47%*	i	37%*
CC(C)(C)OC(=O)N1CCC(CC2CC(c3ccccc3)=NO2)(C(=O)O)CC1 (stereo not drawn)	i	-0.06	i	-4	i	i	.	.	.
CCC(=O)N(Cc1ccco1)c1nc(-c2ccc(OC)cc2)cs1	i	1.7	i	-8	i	i	.	.	.
Cc1ccc(C)c(C(=O)COC(=O)c2ccc(Br)o2)c1	-8.7*	-1.9	i	-8	i	i	36%*	i	i
CC(C)Oc1ccc(Cn2c(=O)sc3ccccc32)cc1	i	1.1	i	-6	i	i	i	i	30%*
O=C(/C=C/c1ccc(-c2ccccc2[N+](=O)[O-])o1)c1ccco1	-12*	-2.1	i	-27	i	i	56%*	i	25%*
COc1ccccc1C(=O)N/C(=N/c1nc(C)cc(C)n1)Nc1ccccc1	i	0.07	i	-6	i	i	.	.	.
Cc1ccc(-c2csc3nc(SCC(=O)N(C)C)n(Cc4ccccc4)c(=O)c23)cc1	-9.5*	0.51	i	-14	i	i	50%*	i	28%*
SMILES	KCNK9 block	Kir21 block	KCNQ1 act	hERG protect	KCNQ1 inh	KCNK3 block	KCNK9 block conf	Kir2-1 spec	HEK293 Tl ctr
CCN(CC)c1ccc(/C=N/N2CCN(Cc3ccccc3)CC2)cc1	i	0.16	i	-5	i	i	i	i	i
CCN1CCSc2ccc(C(=O)NCc3ccccc3C)cc21	i	0.81	i	-12	i	i	.	.	.
CC(Oc1ccc(Br)cc1)c1nc2c3ccccc3nc(=S)n2[nH]1 (stereo not drawn)	i	0.37	10*	0	i	i	i	i	i
CCc1ccc(N(C(=O)c2snc(C(N)=O)c2N)C(C(=O)NCC2CCCO2)c2cccs2)cc1 (stereo not drawn)	i	3.1	i	-18	i	i	i	i	i
O=C(Cc1ccccc1)Nc1cccc(-c2nnc(-c3ccco3)o2)c1	i	0.93	i	-13	i	i	.	.	.
COc1ccc(OCC(=O)NC(=S)Nc2ccccc2F)cc1	i	0.03	i	-2	i	i	i	i	i
C=CCNc1nc(C(=O)OCC(=O)NCc2cccc(Cl)c2)cs1	.	.	.	.	.	i	.	.	.
Oc1ccc(C2=NN(c3ccccc3)C(c3ccc(F)cc3)C2)cc1 (stereo not drawn)	-12*	0.75	i	-7	i	i	42%*	i	36%*
Cc1ccc(S(=O)(=O)Nc2ccccc2CNc2ccccn2)cc1	i	-4.2	i	-17	i	i	.	.	.
COc1cc(N2CCCC2)c(OC)cc1/C=C(/C#N)c1cccc(F)c1	-12*	-3.5	i	-20	7*	-10*	61%*	35%*	50%*
CCOc1ccc(C(=O)OCC(=O)N(Cc2ccccc2)Cc2ccccc2)cc1OC	.	.	.	.	.	i	.	.	.
CCOC(=O)c1ccccc1N/C=C/C(=O)c1cccs1	-9.8*	0	i	-4	i	i	50%*	i	39%*
CC(C)CC1Nc2ncnc(N3CCCCC3)c2N(Cc2ccc(Br)cc2)C1=O (stereo not drawn)	-14*	-0.53	i	-13	i	i	76%*	i	50%*
COC(=O)C(Cc1ccccc1)NC(=O)CNC(=O)c1sc2ccccc2c1Cl (stereo not drawn)	i	0.48	i	-3	i	i	.	.	.
Cc1c(C(N)=O)sc2ncn(CC(=O)N(C)C3CCCCC3)c(=O)c12	i	1.1	i	-7	i	i	.	.	.
